# High-throughput results (PubChem BioAssay)
# An excerpt weighted towards active compounds, which were near 1.5% of everything screened.
# SUMO Mot1 rescue: SUMOylation pathway inhibition by Mot1-301 growth rescue; growth rescue, % at 18.8 µM; S. cerevisiae Mot1-301 growth rescue, ATP luminescence, 38.5C; percent above DMSO median, 100 means doubled; AID 2716; hit rate 1% among 320,000;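 active = every valid replicate shows activation above 250% relative to neutral control wells; inactive = the rest, any valid replicate at or below 250%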;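 also: OY570 slx delta 5 strain wells were the positive control but not used for scaling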
# Cneo AK release: Cryptococcus neoformans lysis via adenylate kinase release. hit rate 0.2% among 360,000. AID 651654. lysis activity, % at 15 µM. C. neoformans lysis, adenylate kinase release luminescence, 4 h; normalised: neutral wells 0, clomiphene wells 100;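 active = mean lysis activity across replicates of at least 80%, whatever share of replicates individually reach that level; inactive = mean lysis activity below 80%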
#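 Material – Cryptococcus neoformans yeast cells · Quantity – 5 × 10^6 yeast cells/mL · Buffer or medium – YPD medium · Compound – single dose · Timing – 4 h static compound exposure, 37 °C, read 1 h post-reagent · Signal – adenylate kinase release luminescence · Read-out basis – lysis from increased AK signal · Benchmarks – Clomiphene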
# C2C12 statin: suppression of simvastatin myotoxicity; C2C12 myotubes + simvastatin, ATP luminescence, 48 h; scaled: DMSO 0, geranylgeraniol control 100; rescue of ATP level, % at 7.49 µM; hit rate 0.78% among 330,000;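 active = mean ATP rescue above about 67%, or every replicate alone reaching that limit, limit read from the data, passing the limit was not always enough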;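 also: myotubes were challenged with 10 µM simvastatin during compound exposure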
# Active calls of the source: *; x = no result given.
SMILES,SUMO Mot1 rescue,Cneo AK release,C2C12 statin
COC(=O)[C@@H]1[C@@H](CO)[C@@H]2Cn3c(ccc(C4=CCCC4)c3=O)[C@@H]2N1C(=O)C1CCCC1,x,3,-18
O=C(Nc1ccc(S(=O)(=O)Nc2ccccn2)cc1)c1cccc(Cl)c1,2,-7,74*
NC(=O)c1sc(=S)n2c1[nH]c(=O)c1sccc12,730*,5,19
CCCCCCC(=O)N(O)C1CC(=O)N(c2ccc(Br)cc2)C1=O (configuration not stated),338*,-2,-19
COc1ccc(-c2ccc3c(c2)[C@H]2[C@H](CCN2C(=O)c2cnccn2)[C@H](CO)N3)cc1,x,1,-23
C[C@@H]1CN([C@@H](C)CO)C(=O)Cc2cc(NS(=O)(=O)c3ccc(F)cc3)ccc2O[C@@H]1CN(C)Cc1ccc(C(F)(F)F)cc1,x,6,25
CCOc1ccc(Br)cc1S(=O)(=O)N1CCCN(C)CC1,12,-1,-1
CNC(=O)C[C@@H]1CC[C@H]2[C@H](COc3ccc(NC(=O)NC4CCCC4)cc3C(=O)N2C)O1,x,6,-4
C[C@H]1CN([C@@H](C)CO)C(=O)c2cc(C#CC3CC3)cnc2O[C@H]1CN(C)C(=O)C1CCCCC1,x,x,62
Cn1c(SCC(=O)Nc2ccccc2Cl)nnc1C1CC1,3,0,13
CO[C@H]1CN(C)C(=O)c2ccc(NS(C)(=O)=O)cc2OC[C@H](C)N(CCC(F)(F)F)C[C@H]1C,x,5,0
COc1cccc(S(=O)(=O)Nc2ccc3c(c2)[C@H]2C[C@@H](CC(=O)NCc4ccccc4F)O[C@H](CO)[C@H]2O3)c1,x,1,3
C[C@H](NC(=O)C[C@H]1CC[C@@H](NC(=O)Cc2ccccn2)[C@@H](CO)O1)c1ccccc1,x,96*,-2
O=c1c2[nH]c3cccc(Cl)c3c2ncn1CC1CCCO1 (configuration not stated),56,x,x
COc1cc(C=O)ccc1Oc1nc(Nc2ccc(F)cc2F)nc(N2CCOCC2)n1,334*,x,x
O=[N+]([O-])c1cccnc1NCCNc1ncc(C(F)(F)F)cc1Cl,-9,1,136*
O=C(C[C@@H]1CC[C@@H](NS(=O)(=O)c2ccc(F)cc2)[C@@H](CO)O1)NC1CCCCC1,x,2,2
COc1ccccc1CNC(=O)C[C@H]1CC[C@@H](NC(C)=O)[C@@H](CO)O1,x,2,-6
COc1ccc(S(=O)(=O)Nc2ccc3c(c2)C(=O)N([C@@H](C)CO)C[C@H](C)[C@@H](CN(C)S(C)(=O)=O)OCCCC[C@@H](C)O3)cc1,x,1,x
CN(C)c1ccc2c(c1)[C@@H]1C[C@H](CC(=O)NCC3CC3)O[C@@H](CO)[C@@H]1O2,x,-1,-4
COCC(=O)N1C[C@H](C)[C@@H](OC)CN(C)C(=O)c2ccc(NS(C)(=O)=O)cc2OC[C@@H]1C,x,98*,1
CSc1ccc(C(C(C(=O)c2cccs2)N2CCOCC2)N2CCOCC2)cc1 (configuration not stated),-5,-1,77*
Cc1ccc(N/N=C/c2ccncc2)cc1,27,1,14
O=C(/C(=C/c1ccc(Cl)cc1)c1nc2ccccc2[nH]1)c1cccs1,521*,x,181*
O=C(C[C@@H]1C=C[C@@H](NS(=O)(=O)c2cccc(F)c2)[C@H](CO)O1)N1CCCCC1,x,7,2
SMILES,SUMO Mot1 rescue,Cneo AK release,C2C12 statin
CCCCOC(=O)C1=C(C)NC2(O)c3ccccc3C(=O)C12O (configuration not stated),-2,4,-4
COc1ccc(-n2cc(-c3ccc(Br)cc3)[nH]c2=S)cc1,-9,3,7
O=c1[nH]c(CN2CCCCC2)nc2c1C1(CCCCC1)Cc1ccccc1-2,-11,9,91*
CCN(CC)S(=O)(=O)c1cccc(NC(=O)COC(=O)CCc2nc3ccccc3s2)c1,-4,3,4
C[C@@H]1CN([C@@H](C)CO)C(=O)c2cc(/C=C/c3ccccc3)cnc2O[C@@H]1CN(C)S(C)(=O)=O,x,83*,0
CCOc1ccc(NC(=O)CSc2nnc(C(C)C)n2CC)cc1,-8,-1,0
COCCN1Cc2cccc(C(=O)Nc3cccc(-c4nc5ccccc5[nH]4)c3)c2C1=O,13,2,-46
CC1CC/C(=C\c2ccc3c(c2)OCO3)C(=O)/C1=C/c1ccc2c(c1)OCO2 (configuration not stated),10,1,207*
Cc1noc(C)c1S(=O)(=O)N(C)C[C@H]1OCCCC[C@@H](C)Oc2ccc(NC(=O)C3CCCCC3)cc2C(=O)N([C@@H](C)CO)C[C@H]1C,x,0,33
O=C(C1CC1)N1CCCCN2[C@H](CO)[C@H](c3ccc(C#CC4(O)CCCC4)cc3)[C@H]2C1,x,1,x
Cc1noc(C)c1S(=O)(=O)Nc1ccc2c(c1)C(=O)N([C@@H](C)CO)C[C@@H](C)[C@@H](CN(C)S(=O)(=O)c1ccc(F)cc1)O2,x,x,-5
CC1(C)CCC(=O)N2CC[C@H]3c4cc5ccccc5nc4C[C@@H]1[C@H]32,x,0,99*
Cc1ccc(-c2noc(CCC(=O)NCC3CCN(Cc4cccc(C)c4)CC3)n2)cc1,2,8,87*
CCOC(=O)C(=CNCC(=O)OC)C(=O)OCC,10,5,107*
CCS(=O)(=O)Nc1ccc2c(c1)C(=O)N(C)[C@@H]1CC[C@@H](CC(=O)Nc3ccccc3)O[C@H]1CO2,x,1,-12
O=C(COc1ccc(S(=O)(=O)N2CCOCC2)cc1Cl)NC1CCCCC1,338*,0,5
COc1cc(/C(C#N)=C/c2ccccc2)c([N+](=O)[O-])cc1OC,3,1,84*
Cc1ccc(CCNC(=O)c2nn(C)c3c2CS(=O)(=O)c2ccccc2-3)cc1,-7,-1,-17
S=C1NC2(CCCC2)N=C1c1ccccc1,490*,x,x
CCCNC(=O)Nc1ccc2c(c1)OC[C@H](C)N(C(=O)C1CC1)C[C@@H](C)[C@H](OC)CN(C)C2=O,x,0,-15
O=C(C[C@H]1C[C@H]2c3cc(NC(=O)C4CCOCC4)ccc3O[C@H]2[C@H](CO)O1)NCC1CC1,x,-2,5
NS(=O)(=O)c1ccc(CCNCC(=O)NC2CC2)cc1,-12,2,-11
